Laboratory results from ChEMBL document CHEMBL1909525, “Synthesis and anticonvulsant activity of novel 2,6-diketopiperazine derivatives. Part 1: perhydropyrrole[1,2-a]pyrazines” (Eur J Med Chem, 2011).
Active and inactive are the calls of the source.

Key:
Mus musculus [1] = test: Anticonvulsant activity in ip dosed albino Carworth Farms No.1 mouse assessed as protection against maximal electroshock-induced seizure after 0.25 hrs; type: functional; details: albino Carworth Farms No.1, ip
In short: (§1)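 Mouse quantification at the time of peak effect, compound given i.p. in 0.5% methylcellulose. Groups of at least eight mice received varied doses until at least two points fell between 100 and 0% response. ED50 (MES, scMET) and TD50 (rotorod) with 95% CI by probit analysis (Finney). PI = TD50/ED50 MES.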

Mus musculus [2] = test: Anticonvulsant activity in ip dosed albino Carworth Farms No.1 mouse assessed as protection against subcutaneous metrazol-induced seizure after 0.25 hrs; type: functional; details: albino Carworth Farms No.1, 0.25 h; in short: as §1
Mus musculus [3] = organism: Mus musculus; test: Protective index, ratio of TD50 for albino Carworth Farms No.1 mouse to ED50 for albino Carworth Farms No.1 mouse by maximal electroshock-induced seizure test; type: functional
In short: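 Mouse quantification at the time of peak effect, compound given i.p. in 0.5% methylcellulose. Groups of at least eight mice received varied doses until at least two points fell between 100 and 0% response. PI = TD50/ED50 MES.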

Mus musculus [4] = test: Anticonvulsant activity in ip dosed albino Carworth Farms No.1 mouse assessed as time needs to show peak effect for protection against maximal electroshock-induced seizure; type: functional
Rattus norvegicus [5] = test: Anticonvulsant activity in po dosed albino Sprague-Dawley rat assessed as protection against maximal electroshock-induced seizure after 0.25 hrs; type: functional
In short: (§2)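 Rats dosed orally, compound in 0.5% methylcellulose. MES at 150 mA, 60 Hz, 0.2 s; scMET with pentylenetetrazole 70 mg/kg s.c. plus 30 min observation; rotorod for toxicity.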

Rattus norvegicus [6] = test: Anticonvulsant activity in po dosed albino Sprague-Dawley rat assessed as protection against subcutaneous metrazol-induced seizure after 0.25 hrs; type: functional; in short: as §2
[7] = Neurotoxicity in po dosed albino Sprague-Dawley rat assessed as motor impairment after 0.25 hrs by rotarod test; type: toxicity, organism-based; details: in vivo; in short: as §2
Rattus norvegicus [8] = organism: Rattus norvegicus; test: Protective index, ratio of TD50 for albino Sprague-Dawley rat to ED50 for albino Sprague-Dawley rat by maximal electroshock-induced seizure test; type: functional
Rattus norvegicus [9] = test: Anticonvulsant activity in po dosed albino Sprague-Dawley rat assessed as time needs to show peak effect for protection against maximal electroshock-induced seizure after 0.25 hrs; type: functional; in short: as §2
Mus musculus [10] = test: Anticonvulsant activity in albino Carworth Farms No.1 mouse assessed as protection against electric-current for 3 secs-induced seizure at 100 mg/kg, ip after 2 hrs by 6Hz minimal clonic seizure test; type: functional, organism-based; design: dose 100 mg/kg
In short: (§3)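 6 Hz psychomotor seizure test in mice. Compound given i.p. as a suspension in 0.5% methylcellulose. Corneal stimulation at 32 mA, 0.2-ms monopolar rectangular pulses at 6 Hz for 3 s, from a constant-current device. Tests run 0.25–4 h after dosing. A mouse counted as protected if it resumed normal exploratory behaviour within 10 s; scored as protected/tested.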

Mus musculus [11] = test: Neurotoxicity in albino Carworth Farms No.1 mouse assessed as motor impairment at 30 mg/kg, ip after 0.5 hrs by rotarod test; type: toxicity, organism-based; design: dose 30 mg/kg, route intraperitoneal; details: in vivo
In short: (§4)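 Rotorod neurotoxicity in mice at 6 r.p.m. Compound given i.p. (30, 100, 300 mg/kg) in 0.5% methylcellulose; tested at 30 min and 4 h. Impairment is inability to keep equilibrium on the rod for a given time; scored as impaired/tested.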

Mus musculus [12] = test: Neurotoxicity in albino Carworth Farms No.1 mouse assessed as motor impairment at 100 mg/kg, ip after 0.5 hrs by rotarod test; type: toxicity, organism-based; design: dose 100 mg/kg, route intraperitoneal; details: in vivo; in short: as §4
Mus musculus [13] = test: Neurotoxicity in albino Carworth Farms No.1 mouse assessed as motor impairment at 300 mg/kg, ip after 0.5 hrs by rotarod test; type: toxicity, organism-based; design: dose 300 mg/kg, route intraperitoneal; details: in vivo; in short: as §4
Mus musculus [14] = test: Anticonvulsant activity in albino Carworth Farms No.1 mouse assessed as protection against electric-current for 3 secs-induced seizure at 100 mg/kg, ip after 0.25 hrs by 6Hz minimal clonic seizure test; type: functional, organism-based; design: dose 100 mg/kg; in short: as §3
Mus musculus [15] = test: Anticonvulsant activity in albino Carworth Farms No.1 mouse assessed as protection against subcutaneous metrazol-induced seizure at 30 mg/kg, ip after 0.5 hrs; type: functional, organism-based; design: dose 30 mg/kg
In short: (§5)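 Mouse scMET test. Compound given i.p. (30, 100 or 300 mg/kg) in 0.5% methylcellulose. Pentylenetetrazole 85 mg/kg (CD97) given s.c. at 0.5 or 4 h, then mice observed for 30 min. Protection is absence of clonic spasms; scored as protected/tested.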

Mus musculus [16] = test: Anticonvulsant activity in albino Carworth Farms No.1 mouse assessed as protection against subcutaneous metrazol-induced seizure at 30 mg/kg, ip after 4 hrs; type: functional, organism-based; design: dose 30 mg/kg; in short: as §5
Mus musculus [17] = test: Anticonvulsant activity in albino Carworth Farms No.1 mouse assessed as protection against subcutaneous metrazol-induced seizure at 100 mg/kg, ip after 0.5 hrs; type: functional, organism-based; design: dose 100 mg/kg; in short: as §5
Mus musculus [18] = test: Anticonvulsant activity in albino Carworth Farms No.1 mouse assessed as protection against subcutaneous metrazol-induced seizure at 100 mg/kg, ip after 4 hrs; type: functional, organism-based; design: dose 100 mg/kg; in short: as §5
Mus musculus [19] = test: Anticonvulsant activity in albino Carworth Farms No.1 mouse assessed as protection against subcutaneous metrazol-induced seizure at 300 mg/kg, ip after 0.5 hrs; type: functional, organism-based; design: dose 300 mg/kg; in short: as §5
Mus musculus [20] = test: Anticonvulsant activity in albino Carworth Farms No.1 mouse assessed as protection against subcutaneous metrazol-induced seizure at 300 mg/kg, ip after 4 hrs; type: functional, organism-based; design: dose 300 mg/kg; in short: as §5
Mus musculus [21] = test: Anticonvulsant activity in albino Carworth Farms No.1 mouse assessed as protection against electric-current for 3 secs-induced seizure at 100 mg/kg, ip after 4 hrs by 6Hz minimal clonic seizure test; type: functional, organism-based; design: dose 100 mg/kg; in short: as §3
Mus musculus [22] = test: Neurotoxicity in albino Carworth Farms No.1 mouse assessed as motor impairment at 100 mg/kg, ip after 0.25 hrs by rotarod test; type: toxicity, organism-based; design: dose 100 mg/kg, route intraperitoneal; details: in vivo
In short: (§6)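 Rotorod neurotoxicity in mice (18–25 g) following i.p. dosing of a suspension in 0.5% methylcellulose in water, tested at intervals between 0.25 and 4 h. Impairment was scored as failure to keep equilibrium on a 6 r.p.m. rod, reported as number impaired/number tested.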

Mus musculus [23] = test: Neurotoxicity in albino Carworth Farms No.1 mouse assessed as motor impairment at 100 mg/kg, ip after 2 hrs by rotarod test; type: toxicity, organism-based; design: dose 100 mg/kg, route intraperitoneal; details: in vivo; in short: as §6
Mus musculus [24] = test: Neurotoxicity in albino Carworth Farms No.1 mouse assessed as motor impairment at 100 mg/kg, ip after 4 hrs by rotarod test; type: toxicity, organism-based; design: dose 100 mg/kg, route intraperitoneal; details: in vivo; in short: as §4
Mus musculus [25] = test: Neurotoxicity in albino Carworth Farms No.1 mouse assessed as motor impairment at 100 mg/kg, ip after 1 hr by rotarod test; type: toxicity, organism-based; design: dose 100 mg/kg, route intraperitoneal; details: in vivo; in short: as §6
Mus musculus [26] = test: Anticonvulsant activity in albino Carworth Farms No.1 mouse assessed as protection against maximal electroshock-induced seizure at 30 mg/kg, ip after 0.5 hrs; type: functional, organism-based; design: dose 30 mg/kg
In short: (§7)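 Mouse MES test with compound given i.p. (30, 100 or 300 mg/kg) in 0.5% methylcellulose; tested at 0.5 and 4 h. Corneal stimulus of 50 mA at 60 Hz for 0.2 s, electrodes primed with 0.5% butacaine in 0.9% NaCl. Protection is abolition of hindlimb tonic extension; scored as protected/tested.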

Mus musculus [27] = test: Anticonvulsant activity in albino Carworth Farms No.1 mouse assessed as protection against maximal electroshock-induced seizure at 30 mg/kg, ip after 4 hrs; type: functional, organism-based; design: dose 30 mg/kg; in short: as §7
Mus musculus [28] = test: Anticonvulsant activity in albino Carworth Farms No.1 mouse assessed as protection against maximal electroshock-induced seizure at 100 mg/kg, ip after 0.5 hrs; type: functional, organism-based; design: dose 100 mg/kg; in short: as §7
Mus musculus [29] = test: Anticonvulsant activity in albino Carworth Farms No.1 mouse assessed as protection against maximal electroshock-induced seizure at 100 mg/kg, ip after 4 hrs; type: functional, organism-based; design: dose 100 mg/kg; in short: as §7
Mus musculus [30] = test: Anticonvulsant activity in albino Carworth Farms No.1 mouse assessed as protection against maximal electroshock-induced seizure at 300 mg/kg, ip after 0.5 hrs; type: functional, organism-based; design: dose 300 mg/kg; in short: as §7
Mus musculus [31] = test: Anticonvulsant activity in albino Carworth Farms No.1 mouse assessed as protection against maximal electroshock-induced seizure at 300 mg/kg, ip after 4 hrs; type: functional, organism-based; design: dose 300 mg/kg; in short: as §7
Mus musculus [32] = test: Anticonvulsant activity in albino Carworth Farms No.1 mouse assessed as protection against electric-current for 3 secs-induced seizure at 100 mg/kg, ip after 1 hr by 6Hz minimal clonic seizure test; type: functional, organism-based; design: dose 100 mg/kg; in short: as §3
Mus musculus [33] = test: Neurotoxicity in albino Carworth Farms No.1 mouse assessed as motor impairment at 30 mg/kg, ip after 4 hrs by rotarod test; type: toxicity, organism-based; design: dose 30 mg/kg, route intraperitoneal; details: in vivo; in short: as §4
Mus musculus [34] = test: Neurotoxicity in albino Carworth Farms No.1 mouse assessed as motor impairment at 300 mg/kg, ip after 4 hrs by rotarod test; type: toxicity, organism-based; design: dose 300 mg/kg, route intraperitoneal; details: in vivo; in short: as §4

O=C1NC(=O)C(c2ccccc2)(c2ccccc2)N1 [PHENYTOIN]
1 h: Time (Mus musculus [4])
5.64 mg/kg: ED50 (Mus musculus [1])
28.1 mg/kg: ED50 (Rattus norvegicus [5])
> 50 mg/kg: ED50 (Mus musculus [2])
> 500 mg/kg: ED50 (Rattus norvegicus [6])
>36.6: Ratio TD50/ED50 (Rattus norvegicus [8])
7.3: Ratio TD50/ED50 (Mus musculus [3])
4 h: Time (Rattus norvegicus [9])
> 1000 mg/kg: TD50 at 0.25 h [7]

O=C1[C@@H]2CCCN2[C@H](c2ccccc2)C(=O)N1CCc1ccccc1
inactive: Activity (Mus musculus [10]) | Activity (Mus musculus [14]) | Activity (Mus musculus [15]) | Activity (Mus musculus [16]) | Activity (Mus musculus [17]) | Activity (Mus musculus [18]) | Activity (Mus musculus [19]) | Activity (Mus musculus [20]) | Activity (Mus musculus [21]) | Activity (Mus musculus [26]) | Activity (Mus musculus [27]) | Activity (Mus musculus [28]) | Activity (Mus musculus [29]) | Activity (Mus musculus [30]) | Activity (Mus musculus [31]) | Activity (Mus musculus [32])
Non-toxic: Activity (Mus musculus [11]) | Activity (Mus musculus [12]) | Activity (Mus musculus [13]) | Activity (Mus musculus [22]) | Activity (Mus musculus [23]) | Activity (Mus musculus [24]) | Activity (Mus musculus [25]) | Activity (Mus musculus [33]) | Activity (Mus musculus [34])
